Laboratory results as given in publication PMC11671551 (Cancer Chemotherapy and Pharmacology, 2024).
Read-outs that look alike come from different tables or passages of the source.

Tests used:
[1] = type: in vivo, human; conditions: for Serum concentration, mean: trough
Method in brief: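 mRCC patients recruited prospectively (March 2020–January 2022) on oral sunitinib, 2 weeks on/1 week off, with physician-set dose. Blood (5 mL) was drawn at outpatient visits 7–14 days into each cycle, 24 h post-dose or just before the next dose. It was spun at 1,500 ×g, 4 °C, 10 min, and the serum stored at -25 °C. Parent drug, N-desethyl and N-oxide were quantified by LC-MS/MS (LLOQ 2.5, 2.5, 0.1 ng/mL). Concentration/dose ratios were correlated with treatment duration by Pearson.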

[2] = Adverse events in mRCC patients receiving long-term sunitinib; type: in vivo, human
[3] = population pharmacokinetic analysis, patient weighing 100 kg; cited from earlier work
[4] = Pt1, maintenance dose 25 mg, 421–630 days after initiation
[5] = Pt1, maintenance dose 25 mg, 631–840 days after initiation
[6] = Pt1, maintenance dose 25 mg, 841–1050 days after initiation
[7] = Pt1, maintenance dose 25 mg, 1051–1260 days after initiation
[8] = Pt1, maintenance dose 25 mg, 1261–1470 days after initiation
[9] = Pt2, maintenance dose 25 mg, 631–840 days after initiation
[10] = Pt2, maintenance dose 25 mg, 841–1050 days after initiation
[11] = Pt3, maintenance dose 25 mg, 1051–1260 days after initiation
[12] = Pt3, maintenance dose 25 mg, 1261–1470 days after initiation
[13] = Pt3, maintenance dose 25 mg, 1471–1680 days after initiation
[14] = Pt3, maintenance dose 25 mg, 1681–1890 days after initiation
[15] = Pt4, maintenance dose 25 mg, 1891–2100 days after initiation
[16] = Pt5, maintenance dose 37.5 mg, 1261–1470 days after initiation
[17] = Pt5, maintenance dose 37.5 mg, 1471–1680 days after initiation
[18] = Pt5, maintenance dose 37.5 mg, 1681–1890 days after initiation
[19] = Pt6, maintenance dose 50 mg, 0–210 days after initiation
[20] = Pt6, maintenance dose 50 mg, 211–420 days after initiation
[21] = Pt6, maintenance dose 50 mg, 421–630 days after initiation
[22] = Pt7, maintenance dose 25 mg, 0–210 days after initiation
[23] = after follow-up, sunitinib C/D decreased group (n=3)
[24] = after follow-up, sunitinib C/D non-decreased group (n=4)
[25] = baseline, sunitinib C/D decreased group (n=3)
[26] = baseline, sunitinib C/D non-decreased group (n=4)
[27] = sunitinib C/D decreased group (n=3)
[28] = sunitinib C/D non-decreased group (n=4)

Pearson's correlation coefficient r between C/D ratio and treatment duration ([1]; Pt1)	Serum concentration, mean [1, 4] [ng/mL]	Serum concentration, mean [1, 5] [ng/mL]	Serum concentration, mean [1, 6] [ng/mL]	Serum concentration, mean [1, 7] [ng/mL]	Serum concentration, mean [1, 8] [ng/mL]	Pearson's correlation coefficient r between C/D ratio and treatment duration ([1]; Pt2)	Serum concentration, mean [1, 9] [ng/mL]	Serum concentration, mean [1, 10] [ng/mL]	Serum concentration, mean [1, 11] [ng/mL]	Serum concentration, mean [1, 12] [ng/mL]	Serum concentration, mean [1, 13] [ng/mL]	Serum concentration, mean [1, 14] [ng/mL]	Serum concentration, mean [1, 15] [ng/mL]	Serum concentration, mean [1, 16] [ng/mL]	Serum concentration, mean [1, 17] [ng/mL]	Serum concentration, mean [1, 18] [ng/mL]	Serum concentration, mean [1, 19] [ng/mL]	Serum concentration, mean [1, 20] [ng/mL]	Serum concentration, mean [1, 21] [ng/mL]	SMILES	also measured
-0.282	9.0	11.0	10.4	9.6	6.9	-0.500	22.7	20.9	13.2	12.5	15.5	14.6	11.0	12.6	12.1	14.7	30.4	27.7	30.4	CCNCCNC(=O)c1c(C)[nH]c(/C=C2\C(=O)Nc3ccc(F)cc32)c1C [N-desethyl sunitinib]	Serum concentration, mean [1, 22]: 17.8 ng/mL; N-desethyl sunitinib/sunitinib concentration ratio, median (min–max) [1, 23]: 0.29 (0.26–0.63); N-desethyl sunitinib/sunitinib concentration ratio, median (min–max) [1, 24]: 0.30 (0.16–0.54); N-desethyl sunitinib/sunitinib concentration ratio, median (min–max) [1, 25]: 0.28 (0.23–0.46); N-desethyl sunitinib/sunitinib concentration ratio, median (min–max) [1, 26]: 0.30 (0.19–0.44)
-0.756	0.68	0.59	0.40	0.29	0.10	-0.838	1.10	0.71	0.99	0.58	0.53	0.32	1.35	0.56	0.57	0.36	0.56	0.55	0.17	CC[N+]([O-])(CC)CCNC(=O)c1c(C)[nH]c(/C=C2\C(=O)Nc3ccc(F)cc32)c1C [Sunitinib N-oxide, sunitinib N-oxide]	Pearson's correlation coefficient r between C/D ratio and treatment duration ([1]; Pt6): -0.752; Serum concentration, mean [1, 22]: 0.24 ng/mL; Sunitinib N-oxide/sunitinib concentration ratio, median (min–max) [1, 23]: 0.004 (0.004–0.009); Sunitinib N-oxide/sunitinib concentration ratio, median (min–max) [1, 24]: 0.006 (0.004–0.029); Sunitinib N-oxide/sunitinib concentration ratio, median (min–max) [1, 25]: 0.013 (0.010–0.021); Sunitinib N-oxide/sunitinib concentration ratio, median (min–max) [1, 26]: 0.016 (0.014–0.026)
-0.608	44.0	48.3	41.2	33.1	26.2	-0.555	86.7	73.5	59.5	54.9	64.1	54.1	54.5	42.2	44.7	39.4	71.0	65.8	37.5	CCN(CC)CCNC(=O)c1c(C)[nH]c(/C=C2\C(=O)Nc3ccc(F)cc32)c1C [Sunitinib, sunitinib, reference compound]	Patients with grade 2 or higher anorexia ([2]; all 7 patients, five patients): 71.4%; Patients with anorexia (any grade) ([2]; all 7 patients, six patients): 85.7%; Anorexia Grade 0, number of patients [2, 27]: 1 n; Anorexia Grade 1, number of patients [2, 27]: 0 n; Anorexia Grade 2, number of patients [2, 27]: 1 n; Anorexia Grade 3, number of patients [2, 27]: 1 n; Diarrhea Grade 0, number of patients [2, 27]: 2 n; Diarrhea Grade 1, number of patients [2, 27]: 1 n; Anorexia Grade 0, number of patients [2, 28]: 0 n; Anorexia Grade 1, number of patients [2, 28]: 1 n; Anorexia Grade 2, number of patients [2, 28]: 2 n; Anorexia Grade 3, number of patients [2, 28]: 1 n; Diarrhea Grade 0, number of patients [2, 28]: 2 n; Diarrhea Grade 1, number of patients [2, 28]: 2 n; Maximum variation in Vd/F [3]: 14%; Pearson's correlation coefficient r between C/D ratio and treatment duration ([1]; Pt6): -0.590; Serum concentration, mean [1, 22]: 31.1 ng/mL
